Results: ChEMBL document CHEMBL3286335, “Synthesis of 2,3,6-trideoxy sugar triazole hybrids as potential new broad spectrum antimicrobial agents” (Eur J Med Chem, 2014)
≈ marks a conversion by molar mass, not a printed value.

Tests used:
Staphylococcus aureus [1] = test: Antimicrobial activity against methicillin-resistant Staphylococcus aureus after 24 hrs by microbroth dilution method; assay type: functional
Summary of the method: (§1)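 Microbroth dilution in Mueller Hinton broth, following NCCLS guidelines. Test compounds were run at 50-0.36 µg/mL against an initial inoculum of 1-5 × 10^3 cells/mL. Plates were incubated in a moist chamber at 35 °C, and absorbance at 492 nm was read after 24 h. MIC was taken as 90% growth inhibition relative to the growth control.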

Pseudomonas aeruginosa = test: Antimicrobial activity against Pseudomonas aeruginosa ATCC BAA-427 after 24 hrs by microbroth dilution method; assay type: functional; details: ATCC BAA-427, 24 h
Summary of the method: (§2)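 Broth microdilution per NCCLS guidelines. Bacteria in Mueller-Hinton broth; fungi in MOPS-buffered RPMI 1640. Test compounds at 50-0.36 µg/mL, standard drugs over 32-0.0018 µg/mL. Inoculum 1-5 × 10^3 cells/mL, 35 °C in a moist chamber. A492 read at 24 h for bacteria, 48 h for C. albicans, 72 h for A. fumigatus, C. neoformans and S. schenckii, 96 h for T. mentagrophytes. MIC taken as 90% growth inhibition relative to growth control.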

L929 [2] = test: Cytotoxicity against mouse L929 cells assessed as change in morphology at 50 ug/ml after 24 hrs using Giemsa staining by phase contrast microscopy; assay type: cell-based; details: l929, 24 h
Summary of the method: (§3)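 Mouse fibroblast L929 cells grown in DMEM with 10% FBS and antibiotic/antimycotic at 37 °C, 5% CO2. Medium switched to serum-free DMEM at 90% confluency, then compounds added (DMSO stocks) for 24 h. Cells fixed, stained with Giemsa for 30 min at 37 °C, washed with PBS, air dried and examined by phase-contrast microscopy.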

Staphylococcus aureus [3] = test: Antimicrobial activity against Staphylococcus aureus ATCC 25923 after 24 hrs by microbroth dilution method; assay type: functional; details: ATCC 25923, 24 h; summary of the method: as §2
L929 [4] = test: Cytotoxicity against mouse L929 cells assessed as reduction in cell viability after 24 hrs by MTT assay; assay type: cell-based; details: l929, 24 h
Summary of the method: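 L929 fibroblasts in DMEM with 10% FBS at 37 °C, 5% CO2. Seeded at 1×10^3 cells per well, switched to serum-free DMEM at 90% confluency. Compounds from 1 mg/mL DMSO stocks tested at nine twofold dilutions for 24 h. MTT readout: viability = (A570−A630) sample / (A570−A630) control × 100.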

[5] = test system: Trichophyton mentagrophytes; test: Antimicrobial activity against Trichophyton mentagrophytes after 96 hrs by microbroth dilution method; assay type: functional; summary of the method: as §2
Sporothrix schenckii = test: Antimicrobial activity against Sporothrix schenckii after 72 hrs by microbroth dilution method; assay type: functional; summary of the method: as §2
Staphylococcus aureus [6] = test: Antimicrobial activity against vancomycin-resistant Staphylococcus aureus after 24 hrs by microbroth dilution method; assay type: functional; summary of the method: as §1
Cryptococcus neoformans = test: Antimicrobial activity against Cryptococcus neoformans after 72 hrs by microbroth dilution method; assay type: functional; summary of the method: as §2
Escherichia coli = test: Antimicrobial activity against Escherichia coli ATCC 9637 after 24 hrs by microbroth dilution method; assay type: functional; details: ATCC 9637, 24 h; summary of the method: as §2
L929 [7] = test: Cytotoxicity against mouse L929 cells assessed as change in morphology at MIC after 24 hrs using Giemsa staining by phase contrast microscopy; assay type: cell-based; details: l929, 24 h; summary of the method: as §3
Candida albicans [8] = test: Antimicrobial activity against Candida albicans after 48 hrs by microbroth dilution method; assay type: functional; summary of the method: as §2
Klebsiella pneumoniae [9] = test: Antimicrobial activity against Klebsiella pneumoniae ATCC 27736 after 24 hrs by microbroth dilution method; assay type: functional; details: ATCC 27736, 24 h; summary of the method: as §2
Aspergillus fumigatus = test: Antimicrobial activity against Aspergillus fumigatus after 72 hrs by microbroth dilution method; assay type: functional; summary of the method: as §2
Staphylococcus aureus [10] = test: Ratio of vancomycin MIC to compound MIC for Staphylococcus aureus ATCC 25923 after 24 hrs by microbroth dilution method; assay type: functional
Klebsiella pneumoniae [11] = test: Ratio of vancomycin MIC to compound MIC for Klebsiella pneumoniae ATCC 27736 after 24 hrs by microbroth dilution method; assay type: functional
Klebsiella pneumoniae [12] = test: Ratio of methicillin MIC to compound MIC for Klebsiella pneumoniae ATCC 27736 after 24 hrs by microbroth dilution method; assay type: functional
Klebsiella pneumoniae [13] = test: Ratio of gentamycin MIC to compound MIC for Klebsiella pneumoniae ATCC 27736 after 24 hrs by microbroth dilution method; assay type: functional
Staphylococcus aureus [14] = test: Ratio of ampicillin MIC to compound MIC for Staphylococcus aureus ATCC 25923 after 24 hrs by microbroth dilution method; assay type: functional
Klebsiella pneumoniae [15] = test: Ratio of ampicillin MIC to compound MIC for Klebsiella pneumoniae ATCC 27736 after 24 hrs by microbroth dilution method; assay type: functional
Candida albicans [16] = test: Ratio of miconazole MIC to compound MIC for Candida albicans after 48 hrs by microbroth dilution method; assay type: functional

SMILES	MIC (Staphylococcus aureus [1]) [µg/mL]	MIC (Pseudomonas aeruginosa) [µg/mL]	Activity (L929 [2])	MIC (Staphylococcus aureus [3]) [µg/mL]	Activity (L929 [4])	MIC [5] [µg/mL]	MIC (Sporothrix schenckii) [µg/mL]	MIC (Staphylococcus aureus [6]) [µg/mL]	MIC (Cryptococcus neoformans) [µg/mL]	MIC (Escherichia coli) [µg/mL]	Activity (L929 [7])	MIC (Candida albicans [8]) [µg/mL]	MIC (Klebsiella pneumoniae [9]) [µg/mL]	MIC (Aspergillus fumigatus) [µg/mL]	also measured
CC(C)CCO[C@@H]1C=CC(=O)[C@@H](Cn2cc(CCCCl)nn2)O1	6.25 (≈ 18.3 µM)	50 (≈ 146 µM)	Toxic	1.56 (≈ 4.56 µM)	Dose-dependent effect	50 (≈ 146 µM)	12.5 (≈ 36.6 µM)	6.25 (≈ 18.3 µM)	50 (≈ 146 µM)	50 (≈ 146 µM)	Non-toxic	25 (≈ 73.1 µM)	3.12 (≈ 9.13 µM)	50 (≈ 146 µM)	–
CCCCCc1cn(C[C@H]2O[C@H](OCCC(C)C)C=CC2=O)nn1	6.25 (≈ 18.6 µM)	> 50	Toxic	3.12 (≈ 9.3 µM)	Dose-dependent effect	3.12 (≈ 9.3 µM)	12.5 (≈ 37.3 µM)	6.25 (≈ 18.6 µM)	> 50	> 50	Non-toxic	> 50	3.12 (≈ 9.3 µM)	> 50	–
CCCCCCc1cn(C[C@H]2O[C@H](OCCC(C)C)C=CC2=O)nn1	6.25 (≈ 17.9 µM)	> 50	Toxic	3.12 (≈ 8.93 µM)	Dose-dependent effect	12.5 (≈ 35.8 µM)	25 (≈ 71.5 µM)	6.25 (≈ 17.9 µM)	> 50	> 50	Non-toxic	> 50	1.56 (≈ 4.46 µM)	> 50	–
CCCCCCCCc1cn(C[C@H]2O[C@H](OCCC(C)C)C=CC2=O)nn1	3.12 (≈ 8.26 µM)	> 50	Toxic	0.78 (≈ 2.07 µM)	Dose-dependent effect	3.12 (≈ 8.26 µM)	50 (≈ 132 µM)	3.12 (≈ 8.26 µM)	> 50	> 50	Non-toxic	> 50	0.78 (≈ 2.07 µM)	> 50	Ratio (Staphylococcus aureus [10]): 16; Ratio (Klebsiella pneumoniae [11]): 16; Ratio (Klebsiella pneumoniae [12]): 8; Ratio (Klebsiella pneumoniae [13]): 2; Ratio (Staphylococcus aureus [14]): 16; Ratio (Klebsiella pneumoniae [15]): 16
CCCCCCCCc1cn(C[C@H]2O[C@H](OCCCC)C=CC2=O)nn1	> 50	> 50	–	6.25 (≈ 17.2 µM)	–	6.25 (≈ 17.2 µM)	25 (≈ 68.8 µM)	> 50	25 (≈ 68.8 µM)	> 50	–	6.25 (≈ 17.2 µM)	> 50	> 50	Ratio (Candida albicans [16]): 4
CC(C)CCO[C@@H]1C=CC(=O)[C@@H](Cn2cc(C=O)nn2)O1	> 50	50 (≈ 170 µM)	Toxic	50 (≈ 170 µM)	Dose-dependent effect	3.12 (≈ 10.6 µM)	25 (≈ 85.2 µM)	> 50	50 (≈ 170 µM)	50 (≈ 170 µM)	Non-toxic	> 50	50 (≈ 170 µM)	25 (≈ 85.2 µM)	–
CC(C)CCO[C@@H]1C=CC(=O)[C@@H](Cn2cc(C(C)(C)C)nn2)O1	12.5 (≈ 38.9 µM)	> 50	Toxic	1.56 (≈ 4.85 µM)	Dose-dependent effect	> 50	12.5 (≈ 38.9 µM)	12.5 (≈ 38.9 µM)	25 (≈ 77.8 µM)	> 50	Non-toxic	25 (≈ 77.8 µM)	> 50	> 50	–
CC(C)CCO[C@@H]1C=CC(=O)[C@@H](Cn2cc(-c3ccccc3)nn2)O1	12.5 (≈ 36.6 µM)	50 (≈ 146 µM)	Toxic	6.25 (≈ 18.3 µM)	Dose-dependent effect	50 (≈ 146 µM)	12.5 (≈ 36.6 µM)	12.5 (≈ 36.6 µM)	25 (≈ 73.2 µM)	50 (≈ 146 µM)	Non-toxic	12.5 (≈ 36.6 µM)	3.12 (≈ 9.14 µM)	50 (≈ 146 µM)	–
CC(C)CCO[C@@H]1C=CC(=O)[C@@H](Cn2cc(-c3ccccn3)nn2)O1	12.5 (≈ 36.5 µM)	> 50	–	6.25 (≈ 18.3 µM)	–	12.5 (≈ 36.5 µM)	25 (≈ 73 µM)	12.5 (≈ 36.5 µM)	> 50	> 50	–	> 50	6.25 (≈ 18.3 µM)	> 50	–
CC(C)CCO[C@@H]1C=CC(=O)[C@@H](Cn2cc(-c3ccc(F)cc3)nn2)O1	3.12 (≈ 8.68 µM)	> 50	Toxic	0.78 (≈ 2.17 µM)	Dose-dependent effect	1.56 (≈ 4.34 µM)	6.25 (≈ 17.4 µM)	3.12 (≈ 8.68 µM)	50 (≈ 139 µM)	> 50	Non-toxic	6.25 (≈ 17.4 µM)	> 50	50 (≈ 139 µM)	Ratio (Staphylococcus aureus [10]): 16; Ratio (Staphylococcus aureus [14]): 16; Ratio (Candida albicans [16]): 4
CC(C)CCO[C@@H]1C=CC(=O)[C@@H](Cn2cc(C3CCCC3)nn2)O1	> 50	50 (≈ 150 µM)	–	50 (≈ 150 µM)	–	50 (≈ 150 µM)	50 (≈ 150 µM)	> 50	50 (≈ 150 µM)	50 (≈ 150 µM)	–	25 (≈ 75 µM)	50 (≈ 150 µM)	50 (≈ 150 µM)	–
CC(C)CCO[C@@H]1C=CC(=O)[C@@H](Cn2cc(C3CC3)nn2)O1	> 50	> 50	–	6.25 (≈ 20.5 µM)	–	6.25 (≈ 20.5 µM)	12.5 (≈ 40.9 µM)	> 50	25 (≈ 81.9 µM)	> 50	–	12.5 (≈ 40.9 µM)	> 50	> 50	–
CC(C)CCO[C@@H]1C=CC(=O)[C@@H](Cn2cc(CCCN3C(=O)c4ccccc4C3=O)nn2)O1	25 (≈ 55.2 µM)	> 50	–	6.25 (≈ 13.8 µM)	–	25 (≈ 55.2 µM)	50 (≈ 110 µM)	25 (≈ 55.2 µM)	50 (≈ 110 µM)	> 50	–	25 (≈ 55.2 µM)	> 50	> 50	–
CC(C)CCO[C@@H]1C=CC(=O)[C@@H](Cn2ccnn2)O1	> 50	> 50	–	25 (≈ 94.2 µM)	–	> 50	> 50	> 50	50 (≈ 188 µM)	50 (≈ 188 µM)	–	50 (≈ 188 µM)	> 50	> 50	–
CC(C)CCO[C@@H]1C=CC(=O)[C@@H](Cn2cc(CCn3cc(C4CC4)nn3)nn2)O1	> 50	> 50	–	25 (≈ 62.4 µM)	–	> 50	> 50	> 50	50 (≈ 125 µM)	> 50	–	50 (≈ 125 µM)	> 50	> 50	–
CC(C)CCO[C@@H]1C=CC(=O)[C@@H](Cn2cc(CCn3cc(-c4ccccc4)nn3)nn2)O1	> 50	> 50	–	50 (≈ 115 µM)	–	50 (≈ 115 µM)	50 (≈ 115 µM)	> 50	50 (≈ 115 µM)	> 50	–	50 (≈ 115 µM)	> 50	> 50	–
CCCCCCCCc1cnnn1C[C@H]1O[C@H](OCCC(C)C)C=CC1=O	12.5 (≈ 33.1 µM)	> 50	Toxic	0.78 (≈ 2.07 µM)	Dose-dependent effect	25 (≈ 66.2 µM)	6.25 (≈ 16.6 µM)	12.5 (≈ 33.1 µM)	25 (≈ 66.2 µM)	> 50	Non-toxic	50 (≈ 132 µM)	50 (≈ 132 µM)	> 50	Ratio (Staphylococcus aureus [10]): 16; Ratio (Staphylococcus aureus [14]): 16
